Screening results as filed in PubChem BioAssay.
KCNQ1 act = human KCNQ1 channel potentiation or activation | 0.35% of 310,000 active | B-score at 10 µM | P51787 | CHO-K1 KCNQ1, thallium flux FluxOR fluorescence; stronger effect = higher value | AID 2648;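 active means fluorescence ratio B-score, a plate-corrected score, at least three library SD, with initial intensity B-score within 5 SD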
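Test system: CHO-K1 cells stably expressing KCNQ1 / Medium: assay buffer / Also added: depolarizing K+/Tl+ stimulus, K2SO4 and Tl2SO4 each 12.5 mM in 5x stock / Incubation: 90 min dye loading and 20 min compound exposure, both at room temperature / Signal: thallium influx via FluxOR fluorescence, kinetic imaging / Evaluation: B score of baseline-normalized fluorescence ratio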
KCNQ1 block = blocks the human KCNQ1 potassium channel | P51787 | CHO-K1 KCNQ1, FluxOR thallium flux fluorescence; stronger effect = higher value | B-score at 10 µM | 1.3% of 310,000 active | AID 2642;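 active means compounds whose thallium flux B-score, printed positive for inhibition, exceeds three library SD while starting fluorescence stays within three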;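 further: channel opened by potassium depolarization with thallium stimulus after 20 min compound exposure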
SUMO Mot1 rescue = SUMOylation pathway inhibition by Mot1-301 growth rescue; S. cerevisiae Mot1-301 growth rescue, ATP luminescence, 38.5C; percent above DMSO median, 100 means doubled; growth rescue, % at 18.8 µM; 1% of 320,000 active; AID 2716;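 active means every valid replicate shows activation above 250% relative to neutral control wells; inactive means the rest, any valid replicate at or below 250%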;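 further: OY570 slx delta 5 strain wells were the positive control but not used for scaling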
hERG protect = shields human hERG channel from block by proarrhythmic agents; activation (rescue from dofetilide block), less the hit threshold, % at 10 µM; Q12809; CHO-hERG, FluxOR thallium flux, dofetilide IC70 present; 0.51% of 310,000 active;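 active means activation above the mean of controls blocked by dofetilide plus 5 SD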;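 further: thallium influx through hERG after potassium depolarization seen as dye fluorescence rise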
AI-2 QS modul = modulators of Vibrio harveyi AI-2 quorum sensing system; AID 2094; Vibrio harveyi JMH597 AI-2 luminescence/OD600 ratio, 9 h; stronger effect = lower value; strain lacks LuxN and CqsS sensors; 0 = neutral-control median; 0.4% of 300,000 active; activity change, % at 7.5 µM; in the data active means activity change below about -75%, passing the limit was not always enough; inconclusive means no clear call, values can overlap the other calls;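 further: luminescence divided by OD600 gain over 9 h not by final OD600 alone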
Cl transport mod = modulators of human KCC2 chloride dependent transport; B-score of Tl+ flux slope (higher = more flux/activation; lower = inhibition) at 10 µM; 2.2% of 190,000 active; KCC2 cells, thallium flux FluoZin-2 fluorescence; AID 1456;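 active means thallium flux slope and its plate-corrected score both differing from the plate sample mean at a set confidence after two filtering rounds, in either direction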;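 further: slope of fluorescence scaled to starting intensity during 10 to 20 s after thallium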
Target sequence (Q9H2X9 whole entry, looked up): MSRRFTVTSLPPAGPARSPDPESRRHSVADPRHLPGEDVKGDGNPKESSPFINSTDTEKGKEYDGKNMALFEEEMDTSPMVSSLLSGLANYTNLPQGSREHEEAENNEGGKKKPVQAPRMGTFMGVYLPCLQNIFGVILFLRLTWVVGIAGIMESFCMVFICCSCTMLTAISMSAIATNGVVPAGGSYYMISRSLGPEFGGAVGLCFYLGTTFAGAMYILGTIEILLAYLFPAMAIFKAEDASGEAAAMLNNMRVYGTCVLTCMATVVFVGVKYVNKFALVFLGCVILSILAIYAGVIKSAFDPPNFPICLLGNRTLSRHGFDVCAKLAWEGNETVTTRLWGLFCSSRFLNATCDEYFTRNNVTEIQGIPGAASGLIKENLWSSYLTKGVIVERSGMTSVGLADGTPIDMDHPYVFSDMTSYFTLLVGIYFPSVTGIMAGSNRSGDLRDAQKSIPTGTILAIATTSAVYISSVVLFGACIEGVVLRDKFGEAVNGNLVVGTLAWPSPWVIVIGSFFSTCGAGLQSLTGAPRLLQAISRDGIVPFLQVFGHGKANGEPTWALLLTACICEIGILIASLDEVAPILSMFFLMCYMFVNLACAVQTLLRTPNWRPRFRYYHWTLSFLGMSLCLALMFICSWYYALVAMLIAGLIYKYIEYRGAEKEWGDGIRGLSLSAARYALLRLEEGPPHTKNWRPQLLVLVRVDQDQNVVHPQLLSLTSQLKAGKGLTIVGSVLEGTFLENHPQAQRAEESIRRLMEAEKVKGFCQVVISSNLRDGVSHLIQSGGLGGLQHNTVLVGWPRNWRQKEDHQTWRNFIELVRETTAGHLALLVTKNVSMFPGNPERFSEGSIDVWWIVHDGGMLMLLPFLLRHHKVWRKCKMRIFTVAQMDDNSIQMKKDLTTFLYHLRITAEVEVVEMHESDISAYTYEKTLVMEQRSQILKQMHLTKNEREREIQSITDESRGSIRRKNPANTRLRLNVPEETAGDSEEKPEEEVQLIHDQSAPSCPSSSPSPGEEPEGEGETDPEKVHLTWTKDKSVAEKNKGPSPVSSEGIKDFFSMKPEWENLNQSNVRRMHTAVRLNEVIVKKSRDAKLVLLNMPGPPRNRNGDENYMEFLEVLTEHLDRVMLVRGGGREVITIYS
The depositor's hits bear a star; i = inactive; ? = inconclusive; · = no result given; + = active, no number. An excerpt weighted towards active compounds, which were near 4.2% of everything screened.

SMILES	KCNQ1 act	KCNQ1 block	SUMO Mot1 rescue	hERG protect	AI-2 QS modul	Cl transport mod
COc1ccc(NC(=O)CSCC(=O)N2CCCc3ccccc32)cc1	i	i	-24	-15	28	·
COc1cc(C(=O)NCCOc2ccccc2)cc(OC)c1OC	i	i	-3	0	7	·
O=C(COc1ccccc1-c1ccccc1)N/N=C/c1cccc2ccccc12	i	i	-2	-2	0	-0.23
S=c1nc(-c2ccccc2)n(Cc2ccco2)c2c1CCCC2	·	·	·	·	·	15*
CN(C)c1cccc(C(=O)N2CCCC(C(=O)c3cc(F)ccc3F)C2)c1 (stereo not drawn)	38*	i	40	-18	-2	-0.5
O=C(NCCc1ccccc1)c1ccc2c(=O)[nH]c3c(C(=O)NCC4CCCO4)sc(=S)n3c2c1 (stereo not drawn)	i	8*	-16	-39	27	·
COc1ccc(-c2nn(-c3ccccc3)cc2/C=C/C(=O)NCCCn2ccnc2)cc1OC	i	7*	2	-36	17	-0.75
Cc1ccc([C@H]2C(C(=O)O)=CC[C@@H](c3ccc(Cl)cc3)N2S(=O)(=O)c2ccccc2C)cc1	·	·	341*	·	·	·
Nc1[nH]ncc1-c1ccccc1	i	i	-3	-5	41	0.79
COc1cccc(NC(=O)c2cc(-c3ccc(OC)cc3OC)nc3ccccc23)c1	i	6*	12	-9	19	·
COC(=O)C1=C(C)N2C(=O)CSC2=NC1c1ccc2c(c1)OCO2 (stereo not drawn)	i	i	·	-4	11	·
Cc1ccc2nc(Cl)c3nnnn3c2c1	i	i	382*	-24	-86*	-3.2
CCCCCCC(=O)NC(Nc1ccc(S(N)(=O)=O)cc1)C(Cl)(Cl)Cl (stereo not drawn)	i	i	-5	-21	23	0.19
NS(=O)(=O)c1cccc(NC(=O)COC(=O)c2cc(Cl)ccc2[N+](=O)[O-])c1	i	i	-18	-11	-79*	1.4
COc1ccc(-c2nc3ccccc3nc2-c2ccc(OC)c(OC)c2)cc1OC	i	i	4	-6	22	·
CC(C)Oc1ccc(Nc2ncnc3ccccc23)cc1	i	i	-9	-9	19	-0.66
CC(=O)/C=C\c1cn(-c2ncc(C(F)(F)F)cc2Cl)c2ccccc12	i	6*	378	-10	24	·
COc1ccc(CCn2c(N)cc(=O)[nH]c2=O)cc1OC	i	i	-15	-9	40	-0.45
N=C1/C(=C/c2coc3ccccc3c2=O)C(=O)N=C2SC(c3ccco3)=NN12	i	7*	9	-26	·	i
O=c1c2ccccc2nc(-c2ccco2)n1CCCn1ccnc1	i	i	-10	-8	14	0.49
CC(=O)Nc1ccc(OC(=O)c2ccc(Br)c([N+](=O)[O-])c2)cc1	i	7*	327	-25	15	-0.46
Cn1c(NNC(=O)C(c2ccccc2)c2ccccc2)cc(=O)n(C)c1=O	i	i	-7	4.9*	12	-0.47
O=C(Cn1nc(-c2ccccc2)c2ccccc2c1=O)Nc1ccc(O)cc1	i	i	3	15*	2	1.3
COc1ccc(OC)c(CCNC(=O)c2ccc3c(=O)[nH]c4c(C(=O)NC(C)C)sc(=S)n4c3c2)c1	i	10*	-15	-33	18	·
O=C(Nc1ccccc1[N+](=O)[O-])c1cccnc1Cl	i	i	0	-5	13	0.2
SMILES	KCNQ1 act	KCNQ1 block	SUMO Mot1 rescue	hERG protect	AI-2 QS modul	Cl transport mod
O=C(COC(=O)c1cccc(Cl)c1)NCc1ccccc1	·	·	37	·	·	·
CCN=C1S/C(=C\c2cn(CC)c3ccccc23)C(=O)N1CC	i	i	11	-10	27	-1.8
Cc1cccc(C(=O)NC(=S)Nc2ccccc2C(F)(F)F)c1	i	i	7	-10	15	19*
CC(C)Cn1c(SCC(=O)N2CCCc3ccccc32)nc2ccccc2c1=O	i	6*	12	-10	13	·
O=C(O)C1CCC(N2C(=O)c3c(Cl)c(Cl)c(Cl)c(Cl)c3C2=O)CC1 (stereo not drawn)	i	i	17	-10	13	·
Cc1ccc([N+](=O)[O-])cc1NC(=O)C1CCN(S(C)(=O)=O)CC1	i	i	-9	-8	30	1.3
O=[N+]([O-])c1ccc(-[n+]2nc(-c3ccccc3)nn2-c2ccccc2)cc1	i	i	-23	-5	10	·
Cc1ccccc1NC(=S)NNC(=O)c1csc2c1CCC(C)C2 (stereo not drawn)	10*	i	284	-8	31	94*
CCc1nc2c(c(=O)c3ccccc3n2C)c(=O)n1CCc1ccc(OC)cc1	i	7*	-8	-15	1	-1.6
CCCOP(=O)(c1ccc(N(C)C)cc1)C(Nc1ccccc1)c1ccc(C)cc1 (stereo not drawn)	i	i	-18	-14	15	-0.015
COc1cc(OC)cc(C(=O)NCCC(c2ccccc2)c2ccccc2)c1	i	i	-7	-6	-1	·
O=C(NNC(=S)Nc1cccc2ccccc12)c1cccc(Br)c1	i	i	3	-14	28	14*
Cc1ccc(S(=O)(=O)Nc2csc(C)c2C(=O)O)cc1	i	i	2	0	23	0.48
CC[n+]1ccccc1/C=C1\Sc2ccc(C)cc2N1C	i	7*	14	-33	24	·
Cc1cc(C(=O)NC2CCCc3c2cnn3-c2ccc(C(C)(C)C)cc2)n[nH]1 (stereo not drawn)	i	i	-19	-5	2	·
O=C(OCc1nnc(-c2cccs2)o1)C1=NN(c2ccccc2)C(=O)CC1	·	·	47	·	·	·
O=C1CC(c2cccs2)c2cc3c(cc2N1)OCO3 (stereo not drawn)	i	i	-25	-8	19	-0.11
CCCCOc1ccc(-c2c(C#N)c(N)[nH]c(=S)c2C#N)cc1	i	i	-11	8.4*	18	7.4
CCOc1ccc(S(=O)(=O)N(C)c2ccc(OCC(=O)Nc3nc4ccccc4s3)cc2)cc1	i	8*	-4	-7	5	0.037
O=C(COC(=O)c1cc(S(=O)(=O)N2CCOCC2)ccc1O)Nc1cc(S(=O)(=O)N2CCCC2)ccc1Cl	i	i	352*	-13	19	0.035
COc1ccc(CS(=O)(=O)CC(C)(O)c2ccccc2Cl)cc1 (stereo not drawn)	i	i	28	-14	16	·
